STEP inh – STEP phosphatase inhibitors, primary screen, biochemical, fluorescence intensity, uHTS | Tyrosine-protein phosphatase non-receptor type 5 (Homo sapiens), P54829 | recombinant STEP, OMFP fluorogenic substrate | inhibition, % at 20 µM | actives 0.25% (n = 360,000) | AID 588621, 2011;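 active = inhibition at 20 µM, scaled per plate between control wells, above about 37%, limit read from the data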
Target sequence (P54829 whole entry, looked up): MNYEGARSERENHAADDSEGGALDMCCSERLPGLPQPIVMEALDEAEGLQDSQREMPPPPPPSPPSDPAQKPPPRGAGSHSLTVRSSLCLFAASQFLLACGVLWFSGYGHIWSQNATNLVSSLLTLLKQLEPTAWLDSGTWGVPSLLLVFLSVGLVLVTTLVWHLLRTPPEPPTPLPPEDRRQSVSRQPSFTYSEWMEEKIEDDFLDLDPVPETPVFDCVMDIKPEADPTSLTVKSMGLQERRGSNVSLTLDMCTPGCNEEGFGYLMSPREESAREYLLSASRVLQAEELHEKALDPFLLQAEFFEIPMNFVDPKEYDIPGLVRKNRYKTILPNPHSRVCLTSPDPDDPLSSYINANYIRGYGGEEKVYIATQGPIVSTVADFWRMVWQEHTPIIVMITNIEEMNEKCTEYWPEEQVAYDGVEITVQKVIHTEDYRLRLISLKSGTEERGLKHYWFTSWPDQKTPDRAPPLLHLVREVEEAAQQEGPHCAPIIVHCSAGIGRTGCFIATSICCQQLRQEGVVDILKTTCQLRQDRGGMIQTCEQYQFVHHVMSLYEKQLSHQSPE
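System: isolated STEP enzyme; schedule: 20 min enzyme reaction at room temperature, protected from light; medium: Bis-Tris buffer pH 6.0, 2.5 mM DTT, 0.005% Tween 20; signal: fluorescence, 480/540 nm; dosing: single compound dose of 20 µM, 1% DMSO final; also added: OMFP substrate, 25 µM final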
Scp-1 inhibitor – Scp-1 phosphatase inhibitors, primary screen, biochemical, colorimetric, uHTS. Carboxy-terminal domain RNA polymerase II polypeptide A small phosphatase 1 (Homo …. Recombinant Scp1, phosphopeptide, malachite green phosphate absorbance. inhibition, % at 20 µM. actives 0.88% (n = 340,000). AID 493091, 2011;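 active = inhibition above about 50% at 20 µM, limit read from the data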
Target sequence (Q9GZU7 76-261 limits assumed): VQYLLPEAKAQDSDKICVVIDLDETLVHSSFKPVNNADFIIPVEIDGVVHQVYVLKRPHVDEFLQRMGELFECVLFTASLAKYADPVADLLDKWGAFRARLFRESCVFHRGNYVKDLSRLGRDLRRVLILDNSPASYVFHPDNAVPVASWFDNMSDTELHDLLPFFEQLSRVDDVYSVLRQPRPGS
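Material – SCP-1 phosphatase catalytic domain, residues 76-261 · Buffer or medium – Acidic Tris acetate buffer with magnesium and detergent · Also added – Phospho 17-mer peptide substrate · Compound – single 20 µM dose, 1% DMSO · Times – 45 min room-temperature reaction, 5 min colour, 30 min stabiliser · Technique – Phosphate-binding colour reagent, absorbance read at 630 nm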
DNMT1 inh – human DNMT1 methyltransferase inhibitors, primary screen, biochemical, molecular beacon, fluorescence, HinP1I cleavage, uHTS | inhibition (reported as % activation of signal), % at 10 µM | actives 0.83% (n = 360,000); in the data active = inhibition above about 50%
GRK2 aptamer HTS – compounds blocking aptamer binding on GRK2 – biochemical, human GRK2, bead flow cytometry, HTS, primary screen | Beta-adrenergic receptor kinase 1 (Homo sapiens), P25098 | FAM-aptamer displacement from GRK2 | inhibition of aptamer binding, % at 10 µM | actives 0.59% (n = 330,000);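 active = inhibition of aptamer binding above 40%, roughly 3 SD of noise, on plates passing a quality check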;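 note: median bead fluorescence of bound FAM aptamer so fluorescent compounds give negative values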
SUMO1-SIM PPI – modulators of SUMO1 protein-protein interactions, primary screen, biochemical, uHTS | SUMO1 binding to a labelled peptide, TR-FRET, 1 h | inhibition, % at 20 µM | actives 0.33% (n = 360,000); in the data active = inhibition above about 37%
LMPTP block – LMPTP phosphatase inhibitors, primary screen, biochemical, fluorescence intensity, uHTS; AID 651560, 2012; recombinant LMPTP-A, OMFP fluorogenic substrate; actives 0.22% (n = 360,000); inhibition, % at 20 µM;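 active = compounds that cut the enzyme signal by at least half of the control window in the single-dose screen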
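Test system: LMPTP-A phosphatase enzyme. Amount: LMPTP-A at 0.625 nM final in the reaction. Reagent: OMFP substrate, 400 µM final. Times: 50 min at room temperature. Signal: endpoint fluorescence intensity from OMFP dephosphorylation. Read-out basis: % inhibition. Benchmarks: no-enzyme and uninhibited controls.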
Of the large screens only hits and unclear results are named; the others gave an inactive call. Compounds with a hit are over-represented: about 2.2% of the library has one in this group of screens.

O=C(NCc1ccccc1)C1Nc2ccc(OC(F)(F)F)cc2C2C=CCC12 (stereo unspecified)	none
CCC(CO)Oc1cc(NC(=O)c2ccc(F)cc2)c2ncn(C(C)C)c2c1 (stereo unspecified)	none
CC(C)Nc1ncnc2c1ncn2[C@H]1CN(Cc2cccs2)C[C@@H](CO)O1	none (no result: Scp-1 inhibitor, GRK2 aptamer HTS)
Cc1cccc(NC(=O)COc2ccc(/C=N\n3cnnc3)cc2)c1	GRK2 aptamer HTS 43.0
O=c1c2ccccc2sn1-c1nccs1	Scp-1 inhibitor 96 (no result: GRK2 aptamer HTS)
COc1ccc2nc(-n3c(O)c(C4=c5ccccc5=NC4=O)[nH]c3=S)sc2c1	Scp-1 inhibitor 85
COC(=O)c1cc(C(=O)N2CCN(c3ccccc3OC)CC2)cc([N+](=O)[O-])c1	none
COc1ccc(CCNC(=O)c2cc(-c3ccc(C)c(C)c3O)n[nH]2)cc1OC	SUMO1-SIM PPI 36.6
Cc1cc(CN(Nc2ccccc2)c2ccccc2)cc(C)n1	none (no result: Scp-1 inhibitor, GRK2 aptamer HTS)
CCCCCCNC(=O)N[C@@H](C(=O)NCCC[C@H]1CN2C(=NC[C@@H]2Cc2ccccc2)N1CCc1cccc(OC)c1)C(C)C	Scp-1 inhibitor 92 (no result: STEP inh, DNMT1 inh, SUMO1-SIM PPI, LMPTP block)
CCOC(=O)C1(CCCc2ccccc2)CCN(C(=O)c2n[nH]c(CC)c2C)CC1	none (no result: Scp-1 inhibitor, GRK2 aptamer HTS)
COC1=CC(=O)c2c(ccc3ncnc(N)c23)C1=O	DNMT1 inh 103, SUMO1-SIM PPI 72 (no result: GRK2 aptamer HTS)
CC(=O)Nc1ccc(O)cc1[N+](=O)[O-]	none
CN(Cc1c(C(=O)N/N=C/c2ccccc2O)nnn1-c1nonc1N)C1CCCCC1	DNMT1 inh 59 (no result: Scp-1 inhibitor, GRK2 aptamer HTS)
COc1ccc(-c2csc(/C(C#N)=C\c3ccc(OC)c([N+](=O)[O-])c3)n2)cc1	GRK2 aptamer HTS 90
O=S(c1cc(Cl)cc(Cl)c1O)c1cc(Cl)cc(Cl)c1O	SUMO1-SIM PPI 43 (no result: STEP inh, Scp-1 inhibitor, DNMT1 inh, GRK2 aptamer HTS)
CN(C)S(=O)(=O)c1cccc(-n2sc3ccccc3c2=O)c1	Scp-1 inhibitor 99
O=C1c2ccccc2C(=O)N1Cc1ccco1	none
Cn1c(SCC(=O)Nc2ccc3nc(SCC(=O)N4CCCC4)sc3c2)nnc1-c1ccccc1	Scp-1 inhibitor 102 (no result: STEP inh, DNMT1 inh, SUMO1-SIM PPI, LMPTP block)
COc1cccc(C2C(C(C)=O)=C(C)Nc3ncnn32)c1 (stereo unspecified)	SUMO1-SIM PPI 38.1
CC(/C=C1\SC(=S)N(CCCC(=O)Nc2ccc(C(=O)O)cc2)C1=O)=C\c1ccccc1	LMPTP block 49.0
C/C(=N/NC(=O)Nc1ccccc1)c1ccc(C)cc1	none
CCCCN(C(=O)COC(=O)c1sccc1C)c1c(N)n(CCC)c(=O)[nH]c1=O	none (no result: Scp-1 inhibitor, GRK2 aptamer HTS)
COc1cccc(NC(=O)C2CCCC2)c1	none
COc1ccc([C@H]2CC(=O)C[C@@H](CCn3nnc4ccccc43)O2)cc1	none (no result: STEP inh, Scp-1 inhibitor, DNMT1 inh, GRK2 aptamer HTS)
CCC(C)Sc1ccc([C@@H]2[C@H]3C(=O)N(CC)C(=O)[C@H]3[C@]3(C(=O)OC)CCCCN23)cc1 (stereo partly specified)	none
CNc1nc2c(-c3ccc(Cl)cc3)nnn2c2ccccc12	LMPTP block 76
CC(C)c1cc(Cn2c3ccccc3c(=O)n2C(C)Cn2cc(COc3ccccc3)nn2)on1 (stereo unspecified)	none (no result: STEP inh, Scp-1 inhibitor, DNMT1 inh, GRK2 aptamer HTS)
Oc1ccccc1/C=N/[n+]1ccccc1	Scp-1 inhibitor 103
O=C(N=Nc1c(O)[nH]c2ccccc12)c1cc(-c2cccs2)[nH]n1	SUMO1-SIM PPI 60
CNc1nc(-c2ccccc2)[n+](-c2ccc(C)cc2)s1	Scp-1 inhibitor 82.9
COC/C=C/C1=CC2=CC(=O)C(C)(O)C(=O)C2=CO1 (stereo unspecified)	GRK2 aptamer HTS 87 (no result: STEP inh, Scp-1 inhibitor, DNMT1 inh, SUMO1-SIM PPI, LMPTP block)
N#Cc1ccc(CN(Nc2ccccc2)c2ccccc2)cc1	none (no result: Scp-1 inhibitor, GRK2 aptamer HTS)
CCN(CC)Cc1cc(Nc2c3ccccc3nc3c4ccccc4n(C)c23)cc(CN(CC)CC)c1O	LMPTP block 77 (no result: GRK2 aptamer HTS)
COc1ccc(NC(=O)CN(C)C(=O)c2cc3c(s2)CCC3)cc1	Scp-1 inhibitor 85.9, DNMT1 inh 96.8, GRK2 aptamer HTS 63.0, SUMO1-SIM PPI 75.6, LMPTP block 64.3
O=C(COc1ccc2c(-c3ccccc3)cc(=O)oc2c1)Nc1ccc(CN2CCOCC2)cc1	none
O=C(c1cccc(S(=O)(=O)N2CCOCC2)c1)N(Cc1nnc(-c2ccccc2Cl)o1)C1CC1	none
COc1ccc(-c2csc(/C(C#N)=C\c3cccc([N+](=O)[O-])c3)n2)cc1	none (no result: STEP inh, Scp-1 inhibitor, DNMT1 inh, SUMO1-SIM PPI, LMPTP block)
N#Cc1c(N)c(C#N)c(-c2ccc3c(c2)OCO3)c2c1CCCC2	SUMO1-SIM PPI 44
Cc1ccc(-n2sc3ccccc3c2=O)cc1S(=O)(=O)N1CCCCC1	Scp-1 inhibitor 97
CCc1ccc(C=C2SC(=S)N(CCCC(=O)Nc3ccc(C(=O)O)cc3)C2=O)cc1	LMPTP block 59 (no result: Scp-1 inhibitor, GRK2 aptamer HTS)
CC1CCN(C(=S)NC(=O)c2ccc(C(C)(C)C)cc2)CC1	SUMO1-SIM PPI 45 (no result: GRK2 aptamer HTS)
O=C(CC[C@H]1O[C@@H](n2cnc3c(NC(=O)c4ccccc4)ncnc32)[C@H](O)[C@@H]1O)NCCc1cc2ccccc2[nH]1	none (no result: Scp-1 inhibitor, GRK2 aptamer HTS)
Cn1c(O)c(N=NC(=O)c2ccccc2O)c2ccccc21	none
COc1ccc(C(=O)N/N=C(\C)c2ccc(NC(=O)Cc3ccccc3)cc2)c(OC)c1	SUMO1-SIM PPI 46.5
Nc1cccc2nc3ccccc3cc12	DNMT1 inh 69
CCOC(=O)CC1(C)Oc2cc(Cl)ccc2N1S(=O)(=O)c1ccc(C)cc1 (stereo unspecified)	none (no result: STEP inh, Scp-1 inhibitor, DNMT1 inh, GRK2 aptamer HTS)
COc1ccc(Nc2oc(COc3ccc(Cl)cc3)nc2C#N)cc1	SUMO1-SIM PPI 42.1
COc1ccc(-c2noc(N3CCC(C(=O)Nc4ccccc4Cl)CC3)n2)cc1	none
Cc1c(NC(=O)CSc2nnc(-c3ccccc3F)o2)c(=O)n(-c2ccccc2)n1C	none (no result: Scp-1 inhibitor, GRK2 aptamer HTS)
CN(C)S(=O)(=O)c1cccc(NC(=S)N/N=C/c2ccc(O)c(O)c2O)c1	LMPTP block 60.7 (no result: GRK2 aptamer HTS)
